Rows were chosen to be rich in hits. Some 2.6% of all compounds tested hit in one or more screens of this group.
MC4R ag barr = activates human MC4R beta-arrestin recruitment. U2OS MC4R beta-arrestin complementation, luminescence; percent of melanotan II response, DMSO zero. activation, % at 8.9 µM. actives 0.98% (n = 360,000). AID 540308;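 active = activation above a per-plate cutoff, the mean activation of sample wells on that plate plus 3 SD, cut at about 8% in these data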
Target sequence (P32245 whole entry, looked up): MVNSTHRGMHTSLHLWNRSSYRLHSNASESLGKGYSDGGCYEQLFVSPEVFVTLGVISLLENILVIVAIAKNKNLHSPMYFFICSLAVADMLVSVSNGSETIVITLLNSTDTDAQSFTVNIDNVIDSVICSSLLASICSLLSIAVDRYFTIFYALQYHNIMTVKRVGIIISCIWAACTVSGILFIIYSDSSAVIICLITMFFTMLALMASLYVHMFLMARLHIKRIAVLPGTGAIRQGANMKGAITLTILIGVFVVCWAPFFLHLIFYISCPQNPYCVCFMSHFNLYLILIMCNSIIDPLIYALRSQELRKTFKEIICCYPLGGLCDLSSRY
Tb MetRS inh = Trypanosoma brucei MetRS inhibition; purified T. brucei MetRS, ATP depletion, Kinase-Glo luminescence; AID 624268; inhibition, % at 11.9 µM; actives 0.4% (n = 360,000);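 active = inhibition above a per-plate cutoff of the control wells' mean inhibition plus 3 SD, cut at about 5.5% in these data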;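 note: 0% = DMSO wells median and 100% = median of wells with control inhibitor compound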
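assay system = parasite MetRS enzyme | timing = 15 min preincubation, 2 h reaction, all 25 °C | evaluation = percent inhibition relative to median high and low control wells | medium = HEPES buffer containing pyrophosphatase, BSA, spermine, DTT | compound = single dose, 11.9 µM final nominal, 0.9% final DMSO | detection = Kinase-Glo luminescence, ATP depletion format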
hiPSC survival = increases survival of single human iPS cells; hiPSC single-cell survival, ATPlite luminescence; 100% = ROCK inhibitor wells, 0% = DMSO; survival enhancement, % at 20 µM; actives 0.044% (n = 360,000); in the data active = survival enhancement above about 18%;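 note: cells exposed to compounds for 16 hours before the ATP read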
ABCB6 inh 2 = inhibitors of human ABC transporter ABCB6; K562-ABCB6 porphyrin accumulation, flow cytometry, 1 h; stronger effect = lower value; fluorescence ratio to DMSO, % at 10 µM; actives 0.19% (n = 360,000);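 active = fluorescence ratio to DMSO below 75%, the collection mean minus 3 SD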;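 note: signal is porphyrin accumulated inside mitochondria; 100% equals median channel fluorescence of DMSO control wells; lower ratio means ABCB6 inhibition with less porphyrin fluorescence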
MC4R antag cAMP = human MC4R antagonism in cAMP assay; AID 540295; inhibition, % at 6.5 µM; actives 0.48% (n = 360,000); MC4R-expressing cells, MTII-stimulated cAMP, LANCE TR-FRET; P32245;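 active = inhibition above its plate's cutoff, the mean of tested wells on that plate plus 3 SD, cut at about 29% in these data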;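 note: 0% = Melanotan II alone and 100% = Melanotan II plus saturating MCL0020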
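Assay system: U2OS-MC4R stable cell line; Also added: Melanotan II; Technique: Eu-cAMP/anti-cAMP TR-FRET, emission 671 nm; Times: 30-min compound, 1-h challenge, 1-h detection, room temperature.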
Granule exo inh = lytic granule exocytosis inhibition; TALL-104 LAMP-1 surface exposure, flow cytometry; cells stimulated with thapsigargin and PMA; inhibition, % at 10 µM; actives 0.66% (n = 360,000); AID 651702;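 active = inhibition above about 55%, limit read from the data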
MC4R barr conf = human MC4R beta-arrestin agonism confirmation; activation, % at 8.9 µM; U2OS MC4R beta-arrestin recruitment, luminescence; scaled DMSO 0%, Melanotan II 100%; actives 31% (n = 2,400); AID 602192; shares compounds with MC4R ag barr;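 active = mean activation across replicates above the hit cutoff set in the earlier primary screen, cut at about 8% in these data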
MOR DOR agonist = OPRM1-OPRD1 heterodimer agonism counter-screen; shares compounds with MC4R ag barr; U2OS PathHunter beta-arrestin, beta-gal luminescence; percent of deltorphin B response, DMSO zero; activation, % at 9.2 µM; actives 5.8% (n = 2,400);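 active = mean activation across replicates exceeds the hit threshold derived in the earlier primary screen, cut at about 18% in these data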;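 note: 100% = deltorphin B at 0.9 µM final and 0% = DMSO alone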
* marks the source's active call; other numbers are inactive results; ! = not active in a repeat.

OC(c1ccc(-c2ccccc2)cc1)c1ncc(-c2ccc(F)cc2)[nH]1 (centres undefined) was read as MC4R ag barr 10*, Tb MetRS inh 0, hiPSC survival -2, ABCB6 inh 2 101, MC4R antag cAMP 8, Granule exo inh -5, MC4R barr conf 7 and MOR DOR agonist 15.
Screening Nc1cccc(-c2nc3cc(S(=O)(=O)c4ccc5oc(-c6cccc(N)c6)nc5c4)ccc3o2)c1 returned MC4R ag barr 14*, Tb MetRS inh -1, hiPSC survival 1, ABCB6 inh 2 100, MC4R antag cAMP -2, Granule exo inh 0, MC4R barr conf 5 and MOR DOR agonist 8.
Screening CCc1nc(Nc2cc(OC)ccc2OC)c2oc3ccccc3c2n1 returned MC4R ag barr 10*, Tb MetRS inh -1, hiPSC survival 0, ABCB6 inh 2 93, MC4R antag cAMP 3, Granule exo inh 5, MC4R barr conf 1 and MOR DOR agonist 3.
COc1cc(/C=C2/C(=N)N3C=CSC3=NC2=O)ccc1OCCCOc1ccccc1C was read as MC4R ag barr 17*, Tb MetRS inh 0, hiPSC survival 0, ABCB6 inh 2 98, MC4R antag cAMP -29, Granule exo inh -2, MC4R barr conf 12* and MOR DOR agonist 11.
CC1(Oc2ccc(Cl)cc2)CCN(Cc2ccc(-c3ccccn3)cc2)C1 (centres undefined) was read as MC4R ag barr 13*, Tb MetRS inh 0, hiPSC survival 0, ABCB6 inh 2 98, MC4R antag cAMP 3, Granule exo inh -1, MC4R barr conf 7 and MOR DOR agonist 8.
`O=C(Nc1ccc(N2CCCC2)cc1)c1cccc(Cl)c1` gave MC4R ag barr 11*, Tb MetRS inh 0, hiPSC survival 0, ABCB6 inh 2 104, MC4R antag cAMP -5, Granule exo inh -3, MC4R barr conf 0 and MOR DOR agonist 11.
For COc1cc2c(cc1OC)C(c1ccc(-c3ccc(Cl)cc3Cl)o1)=NCC2 the results were MC4R ag barr 12*, Tb MetRS inh 0, hiPSC survival -3, ABCB6 inh 2 90, MC4R antag cAMP -10, Granule exo inh 35, MC4R barr conf 7 and MOR DOR agonist 4.
`COc1ccc(Cl)cc1-c1cc(C(=O)Nc2ccc(F)cc2)[nH]n1` gave MC4R ag barr 16*, Tb MetRS inh 0, hiPSC survival 3, ABCB6 inh 2 97, MC4R antag cAMP 2, Granule exo inh -6, MC4R barr conf 0 and MOR DOR agonist 9.
`Cc1ccc(OCC(O)CNC2CCCC2)c(C)c1` (centres undefined) gave MC4R ag barr -1, Tb MetRS inh 0, hiPSC survival 0, ABCB6 inh 2 149, MC4R antag cAMP -2 and Granule exo inh -2.
N/C(=N\c1nc2ccccc2o1)NC(=O)c1ccccc1 was read as MC4R ag barr 14*, Tb MetRS inh 0, hiPSC survival 7, ABCB6 inh 2 103, MC4R antag cAMP 15, Granule exo inh -1, MC4R barr conf 3 and MOR DOR agonist 5.
Screening Cc1cc(C)nc(Nc2n[nH]c(COc3ccc4ccccc4c3)n2)n1 returned MC4R ag barr 16*, Tb MetRS inh 0, hiPSC survival 5, ABCB6 inh 2 98, MC4R antag cAMP 0, Granule exo inh -2, MC4R barr conf 0 and MOR DOR agonist 3.
Screening OC(COC(c1ccc(Cl)cc1)c1ccc(Cl)cc1)CN1CCCC1 (centres undefined) returned MC4R ag barr 2, Tb MetRS inh -1, hiPSC survival -2, ABCB6 inh 2 89, MC4R antag cAMP 5 and Granule exo inh 1.
For Cc1ccc(-c2ccc(CN3C(C(C)C)C(=O)N(Cc4cn(Cc5ccco5)nn4)CCS3(=O)=O)cc2)cc1 (centres undefined) the results were MC4R ag barr 2, Tb MetRS inh -1, hiPSC survival 2, ABCB6 inh 2 97, MC4R antag cAMP 4 and Granule exo inh -2.
CCc1c(C2(O)CCCCC2)[nH]c2ccc(C#N)cc12 was read as MC4R ag barr 11*, Tb MetRS inh 0, hiPSC survival 1, ABCB6 inh 2 99, MC4R antag cAMP 8, Granule exo inh 2, MC4R barr conf 3 and MOR DOR agonist 8.
For C/C(=N\Nc1ccc(C#N)cc1[N+](=O)[O-])c1ccc(O)cc1 the results were MC4R ag barr 10*, Tb MetRS inh 0, hiPSC survival 0, ABCB6 inh 2 96, MC4R antag cAMP 4, Granule exo inh -4, MC4R barr conf 6 and MOR DOR agonist 8.
`Cc1ccc(C)c(OCCC(=O)OCC(=O)NCc2ccccc2)c1` gave MC4R ag barr -3, Tb MetRS inh 0, hiPSC survival 0, ABCB6 inh 2 99, MC4R antag cAMP 0 and Granule exo inh -6.
`O=C(COC(=O)C1CC(=O)N(CCc2ccccc2)C1)c1ccc[nH]1` (centres undefined) gave MC4R ag barr -3, Tb MetRS inh 1, hiPSC survival 2, ABCB6 inh 2 98, MC4R antag cAMP -3 and Granule exo inh 1.
For C[C@H]1CNC(=O)c2c(C(=O)NC3CCN(C(=O)OC(C)(C)C)CC3)ncn21 the results were Tb MetRS inh -1, hiPSC survival 6, ABCB6 inh 2 94 and Granule exo inh 11.
Screening CSc1ccc2c(c1)C(N1CCN(C)CC1)Cc1ccccc1S2 (centres undefined) returned MC4R ag barr 11*!, Tb MetRS inh 0, hiPSC survival 0, ABCB6 inh 2 98, MC4R antag cAMP -1, Granule exo inh 21, MC4R barr conf 6 and MOR DOR agonist 8.
Screening O=C(O)c1ccc2c(c1)N(Cc1ccccc1)C(=O)c1ccccc1S2 returned MC4R ag barr 1, Tb MetRS inh 0, hiPSC survival 0, ABCB6 inh 2 94, MC4R antag cAMP 5 and Granule exo inh -5.
Screening CN(C)c1ccc(NC(=O)/C=C/c2c(Cl)cccc2Cl)cc1 returned MC4R ag barr 10*, Tb MetRS inh 0, hiPSC survival -3, ABCB6 inh 2 103, MC4R antag cAMP 13, Granule exo inh 4, MC4R barr conf -1 and MOR DOR agonist 5.
For CCOc1ccc(NC(=O)CN(C)C(=O)c2c(-c3ccccc3Cl)noc2C)cc1OCC the results were MC4R ag barr -3, Tb MetRS inh 0, hiPSC survival 0, ABCB6 inh 2 100, MC4R antag cAMP 5 and Granule exo inh -2.
